Laboratory results published in PubChem BioAssay.
Active and inactive are the calls of the source.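 The calls were made as follows, unless noted: active = GFP response above 150% of the DMSO level; inconclusive = fewer than 70 events counted for a yeast strain; inactive = the rest.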

How the values were obtained:
[1] = hit retest on RPL19A-GFP reporter strain – cell-based, S. cerevisiae, flow cytometry, cherry picks, mother/daughter gates, confirmation (AID 2270;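 active = GFP response below 50% of the DMSO control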); conditions: 3 h, at 10 µM, stronger effect = lower value, 100 = same GFP as DMSO wells
[2] = yeast TOR pathway reporter LAP4-GFP change – cell-based, cherry picks, flow cytometry, mother/daughter gates, confirmation (AID 2271;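 active = GFP response above 150% of the DMSO control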;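 also: ratio of sample to DMSO plate mean so 100% equals DMSO level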); conditions: S. cerevisiae LAP4-GFP strain, 3 h, at 10 µM, stronger effect = higher value, 100 means same as DMSO control
How it was run: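 Test system: GFP-fusion yeast strain / Amount: 0.2 OD600 cells / Buffer or medium: SC medium / Dosing: 10 µM single dose / Incubation: compound exposure 3 h at 30 °C, end-over-end rotation / Detection: HT flow cytometry, GFP fluorescence channel / Evaluation: median GFP fluorescence as percent of plate-mean DMSO wells / Control set: DMSO-only negative wells, rapamycin 400 ng/mL positive wells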

[3] = TOR pathway reporter MEP2-GFP, retest of hits – S. cerevisiae, flow cytometry GFP, cherry picks, confirmation (AID 2272;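 active = GFP response above 150% of the DMSO control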;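 also: ratio of well signal to plate DMSO mean so 100% equals DMSO level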); conditions: S. cerevisiae MEP2-GFP strain, 3 h, at 10 µM, stronger effect = higher value
[4] = yeast AGP1-GFP fluorescence change, single-dose – cell-based, flow cytometry, S. cerevisiae, cherry picks, confirmation (AID 2273);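 also: median GFP channel fluorescence over the whole cell population gate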; conditions: S. cerevisiae AGP1-GFP strain, 3 h, at 10 µM
[5] = TOR pathway CIT2 reporter hit retest – S. cerevisiae, GFP fusion, cherry picks, mother/daughter gates, confirmation (AID 2274); conditions: S. cerevisiae CIT2-GFP strain, flow cytometry, 3 h, at 10 µM, stronger effect = higher value
[6] = measured here: daughter cell gate
[7] = measured here: mother cell gate
[8] = measured here: daughter cell gate response
[9] = measured here: mother cell gate response

SMILES	GFP response vs DMSO [1]	GFP response vs DMSO [1, 6]	GFP response vs DMSO [1, 7]	GFP response relative to DMSO [2]	GFP response relative to DMSO [2, 8]	GFP response relative to DMSO [2, 9]	GFP response vs DMSO [3]	GFP response, % of DMSO [4]	GFP response, % of DMSO [5]	GFP response, % of DMSO [5, 6]	GFP response, % of DMSO [5, 7]
CC(=O)Nc1ccc(NC(=O)c2ccccc2F)cc1	99.8% (inactive)	100%	98.6%	94.4% (inactive)	94.2%	94.1%	99% (inactive)	100% (inactive)	103% (inactive)	101%	99.3%
Cc1ccc(N(C(=O)CCCC(=O)Nc2ccccn2)C(C(=O)NC2CCCC2)c2ccc(O)cc2)cc1C (centres undefined)	98.4% (inactive)	99%	99.8%	98.7% (inactive)	98.7%	98.3%	117% (inactive)	111% (inactive)	111% (inactive)	108%	112%
COC(=O)c1ccc(/C=N\NC(=O)c2ccc(C)cc2Cl)cc1	98.6% (inactive)	98.9%	96.7%	95.4% (inactive)	94.4%	95.1%	102% (inactive)	96.4% (inactive)	103% (inactive)	105%	99.7%
COC(=O)c1cccc(-n2c(CCC(=O)O)ccc2-c2cccs2)c1	99.2% (inactive)	98.9%	100%	104% (inactive)	103%	103%	98.8% (inactive)	103% (inactive)	97.2% (inactive)	96.8%	97.7%
Cc1cccc(C(=O)Nc2ccc(O)cc2)c1	97.6% (inactive)	97%	97.3%	100% (inactive)	99%	101%	108% (inactive)	104% (inactive)	103% (inactive)	101%	104%
C/C(=N\NC(=O)c1cccc(Br)c1)c1ccc(Br)cc1	96.7% (inactive)	98.7%	95%	106% (inactive)	97.5%	107%	103% (inactive)	98.8% (inactive)	98.6% (inactive)	101%	98.2%
Clc1ccc(-n2nnnc2Sc2ncnc3sccc23)cc1	100% (inactive)	98.4%	98.8%	131% (inactive)	123%	130%	131% (inactive)	115% (inactive)	106% (inactive)	105%	105%
Cc1ccn2c(NC(=O)c3ccco3)c(-c3ccccc3)nc2c1	98.6% (inactive)	100%	96.6%	96.7% (inactive)	96%	96.1%	107% (inactive)	94.8% (inactive)	103% (inactive)	103%	101%
Brc1cc(Br)c2nc(-c3cccs3)ccc2c1	97.4% (inactive)	99.1%	96.7%	99.5% (inactive)	99.1%	98.4%	101% (inactive)	98.2% (inactive)	100% (inactive)	97.4%	99.3%
Cc1cc(N2CCCCC2)n2ncc(-c3ccccc3)c2n1	97.6% (inactive)	97.3%	98.4%	102% (inactive)	106%	102%	95.7% (inactive)	95.2% (inactive)	104% (inactive)	103%	103%
CCCCc1[nH]nc2c1C1(C(=O)N(CC)c3ccccc31)C(C#N)=C(N)O2 (centres undefined)	105% (inactive)	101%	103%	98.2% (inactive)	97.5%	98.4%	101% (inactive)	106% (inactive)	102% (inactive)	97.4%	95.6%
CC1CCc2c(C(=O)NCc3cccnc3)csc2C1 (centres undefined)	94.2% (inactive)	94.2%	92.7%	111% (inactive)	109%	113%	94.7% (inactive)	95.9% (inactive)	87.2% (inactive)	84.8%	88.2%
O=C(COc1ccccc1)Nc1c2c(nn1-c1ccccc1)CS(=O)C2 (centres undefined)	97.1% (inactive)	96.4%	96.5%	97.7% (inactive)	99%	96.4%	103% (inactive)	104% (inactive)	98.6% (inactive)	97.6%	100%
O=C1C(Cl)=C(Nc2ccccc2O)C(=O)N1CCc1ccccc1	98% (inactive)	97.8%	97.9%	103% (inactive)	101%	104%	112% (inactive)	104% (inactive)	106% (inactive)	104%	104%
